# Assay results as given in ChEMBL document CHEMBL3865784 (Eur J Med Chem, 2016).
# Active and inactive are the calls of the source. The rule behind the calls is not given here.
# Tests used:
# [1] = Cytotoxicity against NQO1-deficient human PBMC assessed as reduction in cell viability after 72 hrs by MTT assay; format: toxicity, cell-based; details: for IC50: pbmc
# [2] = Cytotoxicity against human HCT116 cells expressing NQO1 assessed as reduction in cell viability after 72 hrs by MTT assay; format: functional, cell-based; details: HCT-116, 72 h
# In short: (§1)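 Cancer lines from NCI, grown in RPMI 1640 with 10% FBS, 2 mM L-glutamine, penicillin/streptomycin, 37 °C, 5% CO2; seeded 0.1 × 10^6 cells/well (HL-60) or 0.7 × 10^5 cells/well (solid tumours). Compounds in DMSO, final 0.1% v/v; DMSO vehicle as negative control.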
# [3] = Cytotoxicity against human MDA-MB-435 cells overexpressing NQO1 assessed as reduction in cell viability after 72 hrs by MTT assay; format: functional, cell-based; details: MDA-MB-435, 72 h; in short: as §1
# [4] = Cytotoxicity against human OVCAR8 cells overexpressing NQO1 assessed as reduction in cell viability after 72 hrs by MTT assay; format: functional, cell-based; details: OVCAR-8, 72 h; in short: as §1
# [5] = Cytotoxicity against NQO1-deficient chinese hamster V79 cells assessed as reduction in cell viability after 72 hrs by MTT assay; format: toxicity, cell-based, Cricetulus griseus; details: for IC50: v79
# [6] = (§2) Cytotoxicity against NQO1-deficient mouse L929 cells assessed as reduction in cell viability after 72 hrs by MTT assay; format: toxicity, cell-based; details: mouse, NQO1-deficient L929 cells
# PC-3 [7] = test: Induction of apoptosis in human PC3 cells assessed as externalization of phosphatidylserine on cell surface by measuring early apoptotic cells at 5 uM pretreated with NAC measured after 6 hrs by Annexin-V/FITC/PI staining by flow cytometry (reference value: 0.93 +/- 0.05%); format: functional
# PC-3 [8] = test: Induction of apoptosis in human PC3 cells assessed as externalization of phosphatidylserine on cell surface by measuring late apoptotic cells at 5 uM cotreated with NQO1 inhibitor dicoumarol measured after 6 hrs by Annexin-V/FITC/PI staining by flow cytometry (reference value: 0%); format: functional; set-up: scale not given: the % may be the effect or the level left
# [9] = Cytotoxicity against human SF295 cells overexpressing NQO1 assessed as reduction in cell viability after 72 hrs by MTT assay; format: functional, cell-based; details: SF-295, 72 h
# [10] = Cytotoxicity against human PC3 cells overexpressing NQO1 assessed as reduction in cell viability after 72 hrs by MTT assay; format: functional, cell-based; details: PC-3, 72 h
# PC-3 [11] = test: Induction of apoptosis in human PC3 cells assessed as externalization of phosphatidylserine on cell surface by measuring late apoptotic cells at 5 uM pretreated with NAC measured after 6 hrs by Annexin-V/FITC/PI staining by flow cytometry (reference value: 0%); format: functional
# Mus musculus = organism: Mus musculus; test: as §2; format: toxicity, cell-based; details: l929
# [12] = Cytotoxicity against NQO1-deficient human HL60 cells assessed as reduction in cell viability after 72 hrs by MTT assay; format: functional, cell-based; details: HL-60, 72 h; in short: as §1
# PC-3 [13] = test: Induction of apoptosis in human PC3 cells assessed as externalization of phosphatidylserine on cell surface by measuring early apoptotic cells at 5 uM after 6 hrs by Annexin-V/FITC/PI staining by flow cytometry (reference value: 0.93 +/- 0.05%); format: functional
# PC-3 [14] = test: Induction of apoptosis in human PC3 cells assessed as externalization of phosphatidylserine on cell surface by measuring early apoptotic cells at 5 uM cotreated with NQO1 inhibitor dicoumarol measured after 6 hrs by Annexin-V/FITC/PI staining by flow cytometry (reference value: 0.93 +/- 0.05%); format: functional; set-up: scale not given: the % may be the effect or the level left
# OVCAR-8 [15] = test: Selectivity index, ratio of IC50 for NQO1-deficient human PBMC to IC50 for human OVCAR8 cells overexpressing NQO1
# In short: (§3)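 Selectivity index is IC50 in the normal cells divided by IC50 in the cancer line. All IC50s come from 72 h MTT assays. Normal cells: V79 and L929 in DMEM, PBMC in RPMI with phytohaemagglutinin. Cancer lines in RPMI with 10% FBS, seeded at 0.1 × 10^6 (HL-60) or 0.7 × 10^5 cells/well (solid tumors). Absorbance 550 nm; nonlinear regression.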
# HCT-116 [16] = test: Selectivity index, ratio of IC50 for NQO1-deficient mouse L929 cells to IC50 for human HCT116 cells expressing NQO1; in short: as §3
# L929 [17] = test: Selectivity index, ratio of IC50 for NQO1-deficient mouse L929 cells to IC50 for human OVCAR8 cells overexpressing NQO1
# In short: (§4)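 Selectivity index is IC50 in the normal cells divided by IC50 in the cancer line. Normal cells: V79 and L929 in DMEM, PBMC in RPMI with phytohaemagglutinin. Cancer lines in RPMI with 10% FBS, seeded at 0.1 × 10^6 (HL-60) or 0.7 × 10^5 cells/well (solid tumors). Absorbance 550 nm; nonlinear regression.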
# PC-3 [18] = test: Selectivity index, ratio of IC50 for NQO1-deficient human PBMC to IC50 for human PC3 cells overexpressing NQO1; in short: as §4
# [19] = Selectivity index, ratio of IC50 for NQO1-deficient human PBMC to IC50 for human MDA-MB-435 cells overexpressing NQO1; in short: as §4
# L929 [20] = test: Selectivity index, ratio of IC50 for NQO1-deficient mouse L929 cells to IC50 for human SF295 cells overexpressing NQO1; in short: as §4
# HL-60 [21] = test: Selectivity index, ratio of IC50 for NQO1-deficient human PBMC to IC50 for NQO1-deficient human HL60 cells; in short: as §4
# HCT-116 [22] = test: Selectivity index, ratio of IC50 for NQO1-deficient chinese hamster V79 cells to IC50 for human HCT116 cells expressing NQO1; in short: as §3
# V79 [23] = test: Selectivity index, ratio of IC50 for NQO1-deficient chinese hamster V79 cells to IC50 for human MDA-MB-435 cells overexpressing NQO1; in short: as §4
# L929 [24] = test: Selectivity index, ratio of IC50 for NQO1-deficient mouse L929 cells to IC50 for NQO1-deficient human HL60 cells; format: functional; in short: as §4
# L929 [25] = test: Selectivity index, ratio of IC50 for NQO1-deficient mouse L929 cells to IC50 for human MDA-MB-435 cells overexpressing NQO1; in short: as §4
# [26] = target: NAD(P)H dehydrogenase [quinone] 1 (Homo sapiens) (UniProt P15559); test: Activation of NQO1 in human PC3 cells assessed as induction of ROS generation at 5 uM after 1 hr by H2DCFDA probe based flow cytometric analysis; format: cell-based; details: PC-3
# V79 [27] = test: Selectivity index, ratio of IC50 for NQO1-deficient chinese hamster V79 cells to IC50 for human PC3 cells overexpressing NQO1; in short: as §4
# HL-60 [28] = test: Selectivity index, ratio of IC50 for NQO1-deficient chinese hamster V79 cells to IC50 for NQO1-deficient human HL60 cells; format: functional; in short: as §4
# HCT-116 [29] = test: Selectivity index, ratio of IC50 for NQO1-deficient human PBMC to IC50 for human HCT116 cells expressing NQO1; in short: as §3
# PC-3 [30] = test: Induction of apoptosis in human PC3 cells assessed as externalization of phosphatidylserine on cell surface by measuring late apoptotic cells at 5 uM after 6 hrs by Annexin-V/FITC/PI staining by flow cytometry (reference value: 0%); format: functional
# L929 [31] = test: Selectivity index, ratio of IC50 for NQO1-deficient mouse L929 cells to IC50 for human PC3 cells overexpressing NQO1; in short: as §4
# OVCAR-8 [32] = test: Selectivity index, ratio of IC50 for NQO1-deficient chinese hamster V79 cells to IC50 for human OVCAR8 cells overexpressing NQO1; in short: as §3
# SF-295 [33] = test: Selectivity index, ratio of IC50 for NQO1-deficient chinese hamster V79 cells to IC50 for human SF295 cells overexpressing NQO1; in short: as §4
# SF-295 [34] = test: Selectivity index, ratio of IC50 for NQO1-deficient human PBMC to IC50 for human SF295 cells overexpressing NQO1; in short: as §4
# Chain of NAD(P)H dehydrogenase [quinone] 1 (Homo sapiens) (P15559 whole entry): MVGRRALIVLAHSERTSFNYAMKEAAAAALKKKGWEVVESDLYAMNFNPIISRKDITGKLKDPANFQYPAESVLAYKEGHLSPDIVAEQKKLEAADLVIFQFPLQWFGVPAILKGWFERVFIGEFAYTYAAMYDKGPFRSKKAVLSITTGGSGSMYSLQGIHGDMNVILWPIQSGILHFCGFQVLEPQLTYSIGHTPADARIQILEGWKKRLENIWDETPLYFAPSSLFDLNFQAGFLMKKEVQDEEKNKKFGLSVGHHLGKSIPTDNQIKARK
SMILES,IC50 [2] [nM],IC50 [3] [nM],IC50 [4] [nM],IC50 [1] [nM],IC50 [9] [nM],IC50 [10] [nM],IC50 [5] [nM],IC50 (Mus musculus) [nM],IC50 [12] [nM],Activity (PC-3 [13]) [%],Ratio IC50 (OVCAR-8 [15]),Ratio IC50 (HCT-116 [16]),Ratio IC50 (L929 [17]),Ratio IC50 (PC-3 [18]),Ratio IC50 [19],Ratio IC50 (L929 [20]),Ratio IC50 (HL-60 [21]),Ratio IC50 (HCT-116 [22]),Ratio IC50 (V79 [23]),Ratio IC50 (L929 [24]),further results
COc1cccc2c1C(=O)c1c(O)c3c(c(O)c1C2=O)C[C@@](O)(C(=O)CO)C[C@@H]3O[C@H]1C[C@H](N)[C@H](O)[C@H](C)O1 [DOXORUBICIN],150,960,410,–,–,–,–,–,–,–,–,–,–,–,–,–,–,–,–,–,"IC50 at 72 h ([1]; human): 550 nM; IC50 at 72 h ([5]; Chinese hamster, NQO1-deficient V79 cells): 280 nM; IC50 at 72 h [6]: 230 nM"
CC1(C)OC2=C(C(=O)C(=O)c3ccccc32)C1n1cc(C[Se]c2ccccc2)nn1 (centres undefined),–,1060,2260,1760,1310,2430,2650,2300,1290,15.07,–,–,–,–,–,–,–,–,–,–,Activity (PC-3 [7]): 1.12%; Activity (PC-3 [8]): 0%; Activity (PC-3 [11]): 0%; Activity (PC-3 [14]): 1.26%
CC1(C)OC2=C(C(=O)C(=O)c3ccccc32)C1Nc1cccc(-c2cn(C[Se]c3ccccc3)nn2)c1 (centres undefined),140,230,200,1390,340,380,1130,940,70,16.61,6.9,6.7,4.7,3.6,6,2.7,19.8,8,4.9,13.4,Activity (PC-3 [7]): 0.89%; Activity (PC-3 [8]): 0%; Ratio IC50 (L929 [25]): 4; Activity [26]: Active; Ratio IC50 (V79 [27]): 2.9; Ratio IC50 (HL-60 [28]): 16.1; Ratio IC50 (HCT-116 [29]): 9.9; Activity (PC-3 [11]): 0%; Activity (PC-3 [30]): 3.27%; Ratio IC50 (L929 [31]): 2.4; Activity (PC-3 [14]): 0.91%; Ratio IC50 (OVCAR-8 [32]): 5.6
CC1(C)OC2=C(C(=O)c3ccccc3C2=O)C1Nc1cccc(-c2cn(C[Se]c3ccccc3)nn2)c1 (centres undefined),1280,880,680,3330,1080,1710,3780,3380,1080,–,4.8,2.6,4.9,1.9,3.7,3.1,3,2.9,4.2,3.1,Ratio IC50 (SF-295 [33]): 3.5; Ratio IC50 (L929 [25]): 3.8; Ratio IC50 (V79 [27]): 2.2; Ratio IC50 (HL-60 [28]): 3.5; Ratio IC50 (SF-295 [34]): 3; Ratio IC50 (HCT-116 [29]): 2.6; Ratio IC50 (L929 [31]): 1.9; Ratio IC50 (OVCAR-8 [32]): 5.5
[N-]=[N+]=NCC1CC2=C(O1)C(=O)c1ccccc1C2=O (centres undefined),240,200,350,3210,350,390,2470,2150,310,–,9.1,8.9,6.1,8.2,16,6.1,10.3,10.2,12.3,6.9,Ratio IC50 (SF-295 [33]): 7; Ratio IC50 (L929 [25]): 10.7; Ratio IC50 (V79 [27]): 6.3; Ratio IC50 (HL-60 [28]): 7.9; Ratio IC50 (SF-295 [34]): 9.1; Ratio IC50 (HCT-116 [29]): 13.3; Ratio IC50 (L929 [31]): 5.5; Ratio IC50 (OVCAR-8 [32]): 7
CC(=O)N[C@@H](CS)C(=O)O [ACETYLCYSTEINE],–,–,–,–,–,–,–,–,–,0.87,–,–,–,–,–,–,–,–,–,–,Activity (PC-3 [30]): 0%
O=c1oc2ccccc2c(O)c1Cc1c(O)c2ccccc2oc1=O [DICUMAROL],–,–,–,–,–,–,–,–,–,0.95,–,–,–,–,–,–,–,–,–,–,Activity (PC-3 [30]): 0%
